Results from ChEMBL document CHEMBL1275417, “Biological activities of novel gyrase inhibitors of the aminocoumarin class” (Antimicrob Agents Chemother, 2008).
Converted amounts (≈) assume the structure as drawn. The source made the active and inactive calls. No cut-off for these calls is given here.

What was measured:
Pseudomonas aeruginosa [1] = test: Antibacterial activity against Pseudomonas aeruginosa ATCC 27853 by broth microdilution method; type: functional
Pseudomonas aeruginosa [2] = test: Antibacterial activity against Pseudomonas aeruginosa K799/WT by broth microdilution method; type: functional
[3] = biological target: DNA gyrase subunit A (Escherichia coli K-12) (UniProt P0AES4); test: Inhibition of Escherichia coli K-12 DNA gyrase A expressed in Escherichia coli DC2 assessed as compound concentration required for => 4-fold induction of luxCDABE operon by reported gene assay
Outline: (§1)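 E. coli DC2 carrying a gyrA or sulA promoter–luxCDABE (Photorhabdus) fusion plasmid. Grown overnight at 37°C in LB with 2 μg/ml tetracycline, then diluted 1:100 in LB without tetracycline and precultured 1.5 h at 37°C. Compounds were added from DMSO stocks to 1% final DMSO and incubated 5 h at 37°C. Bioluminescence was divided by A595, and induction factor is the treated/untreated ratio. The value is the lowest test concentration giving ≥4-fold induction.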

Pseudomonas aeruginosa [4] = test: Antibacterial activity against Pseudomonas aeruginosa K799/61 by broth microdilution method; type: functional
Streptococcus pneumoniae [5] = test: Antibacterial activity against Streptococcus pneumoniae ATCC 49619 by broth microdilution method; type: functional
[6] = biological target: T1, Cell division inhibitor SulA (Escherichia coli K-12) (UniProt P0AFZ5); test: Inhibition of Escherichia coli K-12 DNA sulA expressed in Escherichia coli DC2 assessed as compound concentration required for => 4-fold induction of luxCDABE operon by reported gene assay; outline: as §1
T1 sequence (whole entry): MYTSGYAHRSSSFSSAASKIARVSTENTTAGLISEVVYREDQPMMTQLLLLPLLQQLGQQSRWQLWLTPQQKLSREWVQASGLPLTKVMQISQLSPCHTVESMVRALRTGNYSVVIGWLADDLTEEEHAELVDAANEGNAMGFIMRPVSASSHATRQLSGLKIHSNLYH

Enterococcus faecium = test: Antibacterial activity against Enterococcus faecium ATCC 19434 by broth microdilution method; type: functional
[7] = biological target: DNA gyrase (Escherichia coli); test: Inhibition of Escherichia coli JM109 DNA gyrase assessed as DNA triple helix formation by supercoiling assay
DNA gyrase subunit B = DNA gyrase subunit B (Escherichia coli, UniProt P0AES6); test: Inhibition of Escherichia coli JM109 DNA gyrase subunit B assessed as ATP hydrolysis by ATPase assay
Escherichia coli [8] = test: Antibacterial activity against Escherichia coli UB1005 by broth microdilution method; type: functional
Escherichia coli [9] = test: Antibacterial activity against Escherichia coli DC2 by broth microdilution method; type: functional
Staphylococcus aureus [10] = test: Antibacterial activity against Staphylococcus aureus ATCC 43300 by broth microdilution method; type: functional
Streptococcus pneumoniae [11] = test: Antibacterial activity against Streptococcus pneumoniae TUPELO by broth microdilution method; type: functional
Klebsiella pneumoniae = test: Antibacterial activity against Klebsiella pneumoniae ATCC 27736 by broth microdilution method; type: functional
Enterococcus faecalis = test: Antibacterial activity against Enterococcus faecalis ATCC 29212 by broth microdilution method; type: functional
Staphylococcus aureus [12] = test: Antibacterial activity against Staphylococcus aureus ATCC 29213 by broth microdilution method; type: functional
Escherichia coli [13] = test: Antibacterial activity against Escherichia coli ATCC 25922 by broth microdilution method; type: functional
Staphylococcus aureus [14] = test: Antibacterial activity against Staphylococcus aureus 80CR5 by broth microdilution method; type: functional
Streptococcus pneumoniae [15] = test: Antibacterial activity against Streptococcus pneumoniae SL336-T by broth microdilution method; type: functional

DNA gyrase subunit A (Escherichia coli K-12), sequence (P0AES4 whole entry, the tested form may be a part): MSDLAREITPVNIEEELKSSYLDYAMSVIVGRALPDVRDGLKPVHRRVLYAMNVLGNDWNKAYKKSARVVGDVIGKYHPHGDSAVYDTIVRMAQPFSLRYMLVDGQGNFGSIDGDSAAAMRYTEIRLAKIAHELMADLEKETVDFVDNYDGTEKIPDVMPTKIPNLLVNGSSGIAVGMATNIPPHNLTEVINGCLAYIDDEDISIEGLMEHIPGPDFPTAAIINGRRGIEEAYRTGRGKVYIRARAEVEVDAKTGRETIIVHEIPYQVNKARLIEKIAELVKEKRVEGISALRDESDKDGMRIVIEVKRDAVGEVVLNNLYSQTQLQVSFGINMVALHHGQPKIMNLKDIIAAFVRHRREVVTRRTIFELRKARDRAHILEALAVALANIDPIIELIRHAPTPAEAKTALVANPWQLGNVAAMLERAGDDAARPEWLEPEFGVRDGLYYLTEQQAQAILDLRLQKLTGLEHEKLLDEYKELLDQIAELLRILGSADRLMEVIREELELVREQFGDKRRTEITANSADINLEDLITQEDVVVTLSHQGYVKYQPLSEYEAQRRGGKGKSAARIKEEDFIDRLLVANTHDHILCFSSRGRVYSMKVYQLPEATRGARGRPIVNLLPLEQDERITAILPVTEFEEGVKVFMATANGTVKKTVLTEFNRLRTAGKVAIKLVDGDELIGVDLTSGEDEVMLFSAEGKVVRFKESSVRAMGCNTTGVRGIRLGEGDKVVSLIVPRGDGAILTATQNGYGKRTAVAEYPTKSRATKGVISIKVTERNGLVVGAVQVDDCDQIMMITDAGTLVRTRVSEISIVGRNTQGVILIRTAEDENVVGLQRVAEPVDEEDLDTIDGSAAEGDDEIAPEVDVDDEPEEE

SMILES	MIC (Pseudomonas aeruginosa [1])	MIC (Pseudomonas aeruginosa [2])	Activity [3]	MIC (Pseudomonas aeruginosa [4])	MIC (Streptococcus pneumoniae [5])	Activity [6]	MIC (Enterococcus faecium)	IC50 [7]	IC50 (DNA gyrase subunit B)	MIC (Escherichia coli [8])	MIC (Escherichia coli [9])	MIC (Staphylococcus aureus [10])	MIC (Streptococcus pneumoniae [11])	MIC (Klebsiella pneumoniae)	MIC (Enterococcus faecalis)	MIC (Staphylococcus aureus [12])	MIC (Escherichia coli [13])	MIC (Staphylococcus aureus [14])	MIC (Streptococcus pneumoniae [15])
C=CCc1cc(C(=O)Nc2c(O)c3ccc(O[C@@H]4OC(C)(C)[C@H](OC)[C@@H](OC(=O)c5ccc(C)[nH]5)[C@H]4O)c(C)c3oc2=O)ccc1O	> 32 µg/mL	> 32 µg/mL	1.6 µM	0.5 µg/mL (≈ 0.771 µM)	1 µg/mL (≈ 1.54 µM)	3.1 µM	> 32 µg/mL	34 nM	116 nM	> 32 µg/mL	8 µg/mL (≈ 12.3 µM)	≤ 0.06 µg/mL	2 µg/mL (≈ 3.08 µM)	> 32 µg/mL	8 µg/mL (≈ 12.3 µM)	≤ 0.06 µg/mL	> 32 µg/mL	16 µg/mL (≈ 24.7 µM)	2 µg/mL (≈ 3.08 µM)
COc1cc(C(=O)Nc2c(O)c3ccc(O[C@@H]4OC(C)(C)[C@H](OC)[C@@H](OC(=O)c5ccc(C)[nH]5)[C@H]4O)c(Cl)c3oc2=O)ccc1O	> 32 µg/mL	> 32 µg/mL	25 µM	1 µg/mL (≈ 1.52 µM)	2 µg/mL (≈ 3.03 µM)	6.3 µM	> 32 µg/mL	22 nM	122 nM	> 32 µg/mL	32 µg/mL (≈ 48.6 µM)	1 µg/mL (≈ 1.52 µM)	8 µg/mL (≈ 12.1 µM)	> 32 µg/mL	16 µg/mL (≈ 24.3 µM)	1 µg/mL (≈ 1.52 µM)	> 32 µg/mL	32 µg/mL (≈ 48.6 µM)	4 µg/mL (≈ 6.07 µM)
CO[C@@H]1[C@@H](OC(=O)c2ccc(C)[nH]2)[C@@H](O)[C@H](Oc2ccc3c(O)c(NC(=O)c4ccc(O)c(NC(=O)C(C)C)c4)c(=O)oc3c2Cl)OC1(C)C	> 32 µg/mL	> 32 µg/mL	3.1 µM	1 µg/mL (≈ 1.4 µM)	4 µg/mL (≈ 5.6 µM)	3.1 µM	> 32 µg/mL	41 nM	73 nM	> 32 µg/mL	16 µg/mL (≈ 22.4 µM)	4 µg/mL (≈ 5.6 µM)	16 µg/mL (≈ 22.4 µM)	> 32 µg/mL	32 µg/mL (≈ 44.8 µM)	2 µg/mL (≈ 2.8 µM)	> 32 µg/mL	> 32 µg/mL	8 µg/mL (≈ 11.2 µM)
CO[C@@H]1[C@@H](OC(=O)c2ccc(C)[nH]2)[C@@H](O)[C@H](Oc2ccc3c(O)c(NC(=O)c4cc(C)c(O)c(C)c4)c(=O)oc3c2Cl)OC1(C)C	> 32 µg/mL	> 32 µg/mL	13 µM	1 µg/mL (≈ 1.52 µM)	4 µg/mL (≈ 6.09 µM)	6.3 µM	> 32 µg/mL	17 nM	65 nM	> 32 µg/mL	16 µg/mL (≈ 24.4 µM)	0.25 µg/mL (≈ 0.38 µM)	8 µg/mL (≈ 12.2 µM)	> 32 µg/mL	16 µg/mL (≈ 24.4 µM)	0.125 µg/mL (≈ 0.19 µM)	> 32 µg/mL	32 µg/mL (≈ 48.7 µM)	8 µg/mL (≈ 12.2 µM)
CO[C@@H]1[C@@H](OC(=O)c2ccc(C)[nH]2)[C@@H](O)[C@H](Oc2ccc3c(O)c(NC(=O)/C=C/c4ccccc4)c(=O)oc3c2Cl)OC1(C)C	> 32 µg/mL	> 32 µg/mL	6.3 µM	4 µg/mL (≈ 6.26 µM)	8 µg/mL (≈ 12.5 µM)	3.1 µM	> 32 µg/mL	34 nM	90 nM	> 32 µg/mL	32 µg/mL (≈ 50.1 µM)	1 µg/mL (≈ 1.56 µM)	16 µg/mL (≈ 25 µM)	> 32 µg/mL	16 µg/mL (≈ 25 µM)	0.25 µg/mL (≈ 0.391 µM)	> 32 µg/mL	> 32 µg/mL	16 µg/mL (≈ 25 µM)
CO[C@@H]1[C@@H](OC(=O)c2ccc(C)[nH]2)[C@@H](O)[C@H](Oc2ccc3c(O)c(NC(=O)c4cc(C)c(O)c(C)c4)c(=O)oc3c2)OC1(C)C	> 32 µg/mL	> 32 µg/mL	> 100 µM	8 µg/mL (≈ 12.8 µM)	8 µg/mL (≈ 12.8 µM)	inactive	> 32 µg/mL	120 nM	229 nM	> 32 µg/mL	> 32 µg/mL	4 µg/mL (≈ 6.42 µM)	16 µg/mL (≈ 25.7 µM)	> 32 µg/mL	16 µg/mL (≈ 25.7 µM)	4 µg/mL (≈ 6.42 µM)	> 32 µg/mL	> 32 µg/mL	16 µg/mL (≈ 25.7 µM)
COc1cc(/C=C/C(=O)Nc2c(O)c3ccc(O[C@@H]4OC(C)(C)[C@H](OC)[C@@H](OC(=O)c5ccc(C)[nH]5)[C@H]4O)c(Cl)c3oc2=O)ccc1O	> 32 µg/mL	> 32 µg/mL	6.3 µM	2 µg/mL (≈ 2.92 µM)	8 µg/mL (≈ 11.7 µM)	3.1 µM	> 32 µg/mL	43 nM	263 nM	> 32 µg/mL	16 µg/mL (≈ 23.4 µM)	0.5 µg/mL (≈ 0.73 µM)	16 µg/mL (≈ 23.4 µM)	> 32 µg/mL	32 µg/mL (≈ 46.7 µM)	0.5 µg/mL (≈ 0.73 µM)	> 32 µg/mL	> 32 µg/mL	8 µg/mL (≈ 11.7 µM)
COc1cc(C(=O)Nc2c(O)c3ccc(O[C@@H]4OC(C)(C)[C@H](OC)[C@@H](OC(=O)c5ccc(C)[nH]5)[C@H]4O)c(C)c3oc2=O)ccc1O	> 32 µg/mL	> 32 µg/mL	12.5 µM	2 µg/mL (≈ 3.13 µM)	1 µg/mL (≈ 1.57 µM)	12.5 µM	> 32 µg/mL	25 nM	86 nM	> 32 µg/mL	16 µg/mL (≈ 25.1 µM)	0.25 µg/mL (≈ 0.391 µM)	4 µg/mL (≈ 6.26 µM)	> 32 µg/mL	8 µg/mL (≈ 12.5 µM)	≤ 0.06 µg/mL	> 32 µg/mL	> 32 µg/mL	2 µg/mL (≈ 3.13 µM)
